ChEMBL document CHEMBL4311979, “Structural isomers of cinnamic hydroxamic acids block HCV replication via different mechanisms” (Eur J Med Chem, 2019)

Experiments:
[1] = Cytotoxicity against human HuH7 cells assessed as reduction in cell viability incubated for 3 days by MTT assay; assay type: cell-based, Huh-7
Outline: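 Huh7 cells were reseeded and dosed over a range of concentrations after 24 h (30-40% monolayer). Incubation was three days at 37 °C in 5% CO2, and viability was read by MTT. CC50 is the mean and standard deviation of at least six independent experiments.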

[2] = target: T1, Histone deacetylase 1/2/3 (Homo sapiens) (UniProt Q13547+O15379+Q92769); assay: Inhibition of HDAC1/2/3 in human HuH7-luc/neo cells assessed as ratio of H3K9/14ac content to the content of unmodified histone H3 at 1 uM incubated for 24 hrs by Western blot analysis relative to control; assay type: cell-based
Outline: (§1)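 Huh7-luc/neo cells were dosed after 24 h at 40-50% monolayer and exposed to compound for 24 h at 37 °C in 5% CO2. For α-tubulin and SMC3, cells were PBS-washed and lysed. Histone H3 was acid-extracted: TEB buffer with 0.5% Triton X-100, then 0.2 M HCl overnight at 4 °C, then neutralized. Western blots were blocked in 5% milk/PBST with overnight primary antibody at 4 °C. Values are acetylated/total normalized ratios versus control.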

[3] = target: T2, Histone deacetylase 8 (Homo sapiens) (UniProt Q9BY41); assay: Inhibition of HDAC8 in human HuH7-luc/neo cells assessed as ratio of SMC3K105/106ac content to the content of unmodified SMC3 at 0.1 uM incubated for 24 hrs by Western blot analysis relative to control; assay type: cell-based; outline: as §1
T2 sequence (whole entry): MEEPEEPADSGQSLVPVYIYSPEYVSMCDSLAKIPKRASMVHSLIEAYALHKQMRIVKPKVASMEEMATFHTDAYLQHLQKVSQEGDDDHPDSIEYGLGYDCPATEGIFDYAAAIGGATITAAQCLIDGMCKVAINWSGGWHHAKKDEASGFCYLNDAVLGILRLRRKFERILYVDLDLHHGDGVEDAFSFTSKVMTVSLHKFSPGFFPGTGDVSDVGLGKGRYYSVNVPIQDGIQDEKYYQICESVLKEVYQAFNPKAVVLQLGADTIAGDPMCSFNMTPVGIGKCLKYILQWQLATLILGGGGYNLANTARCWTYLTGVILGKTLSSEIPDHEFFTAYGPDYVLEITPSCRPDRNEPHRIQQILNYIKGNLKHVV

[4] = target: T3, Protein deacetylase HDAC6 (Homo sapiens) (UniProt Q9UBN7); assay: Inhibition of HDAC6 in human HuH7-luc/neo cells assessed as ratio of alphaTubK40ac content to the content of unmodified alpha-tubulin at 1 uM incubated for 24 hrs by Western blot analysis relative to control; assay type: cell-based; outline: as §1
T3 sequence (whole entry): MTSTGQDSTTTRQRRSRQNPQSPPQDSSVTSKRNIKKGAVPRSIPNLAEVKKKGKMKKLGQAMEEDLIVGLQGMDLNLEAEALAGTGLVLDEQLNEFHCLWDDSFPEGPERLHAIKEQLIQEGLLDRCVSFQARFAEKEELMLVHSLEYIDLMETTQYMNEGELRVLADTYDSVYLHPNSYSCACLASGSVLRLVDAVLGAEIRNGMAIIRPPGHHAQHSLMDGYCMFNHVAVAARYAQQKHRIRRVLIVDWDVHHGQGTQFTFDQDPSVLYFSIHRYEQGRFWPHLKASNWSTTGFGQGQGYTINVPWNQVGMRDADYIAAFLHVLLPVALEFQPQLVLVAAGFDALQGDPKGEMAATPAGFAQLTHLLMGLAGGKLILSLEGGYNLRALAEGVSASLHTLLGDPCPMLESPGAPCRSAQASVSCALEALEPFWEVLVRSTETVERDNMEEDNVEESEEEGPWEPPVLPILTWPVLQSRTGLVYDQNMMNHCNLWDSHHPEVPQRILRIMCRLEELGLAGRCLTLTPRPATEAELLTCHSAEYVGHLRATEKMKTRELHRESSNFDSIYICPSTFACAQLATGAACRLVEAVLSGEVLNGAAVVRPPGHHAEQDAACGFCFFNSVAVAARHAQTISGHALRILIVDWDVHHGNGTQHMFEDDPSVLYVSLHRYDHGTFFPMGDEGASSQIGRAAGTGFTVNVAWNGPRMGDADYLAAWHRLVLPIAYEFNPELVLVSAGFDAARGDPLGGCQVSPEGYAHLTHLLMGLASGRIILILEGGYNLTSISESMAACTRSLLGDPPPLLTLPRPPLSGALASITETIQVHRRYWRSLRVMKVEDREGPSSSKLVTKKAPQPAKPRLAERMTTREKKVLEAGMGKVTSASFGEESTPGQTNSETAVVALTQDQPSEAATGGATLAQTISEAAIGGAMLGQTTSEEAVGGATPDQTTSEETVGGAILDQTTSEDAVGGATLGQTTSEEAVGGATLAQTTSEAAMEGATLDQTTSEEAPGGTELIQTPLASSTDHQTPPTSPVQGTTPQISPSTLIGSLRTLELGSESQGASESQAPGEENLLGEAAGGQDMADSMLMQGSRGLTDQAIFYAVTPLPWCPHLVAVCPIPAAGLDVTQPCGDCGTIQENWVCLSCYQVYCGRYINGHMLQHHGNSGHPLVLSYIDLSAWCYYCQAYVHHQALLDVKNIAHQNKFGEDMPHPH

[5] = target: T2, Histone deacetylase 8 (Homo sapiens); assay: Inhibition of HDAC8 in human HuH7-luc/neo cells assessed as ratio of SMC3K105/106ac content to the content of unmodified SMC3 at 0.3 uM incubated for 24 hrs by Western blot analysis relative to control; assay type: cell-based; outline: as §1
[6] = Therapeutic index, ratio of CC50 for human HuH7 cells to EC50 for HCV infected in human HuH7-luc/neo cells; assay type: toxicity, cell-based; conditions: HuH7 cells (CC50) and HCV-infected HuH7-luc/neo cells (EC50)
Hepatitis C virus = assay: Antiviral activity against HCV infected in human HuH7-luc/neo cells assessed as inhibition of viral replicon propagation incubated for 3 days by luciferase reporter gene assay; assay type: functional, organism-based, Hepacivirus hominis; conditions: 72 h
Outline: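 Huh7-luc/neo cells carrying a full-length HCV replicon with a luciferase gene. Cells were reseeded without G418 and dosed at 30-40% monolayer (48 h) over a range of concentrations. Incubation was 72 h at 37 °C in 5% CO2. Cells were then PBS-washed and lysed, and luciferase chemiluminescence was read. EC50 is the mean and standard deviation of at least four independent experiments.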

[7] = target: T2, Histone deacetylase 8 (Homo sapiens); assay: Inhibition of HDAC8 in human HuH7-luc/neo cells assessed as ratio of SMC3K105/106ac content to the content of unmodified SMC3 at 1 uM incubated for 24 hrs by Western blot analysis relative to control; assay type: cell-based; outline: as §1
[8] = target: T2, Histone deacetylase 8 (Homo sapiens); assay: Inhibition of HDAC8 in human HuH7-luc/neo cells assessed as ratio of SMC3K105/106ac content to the content of unmodified SMC3 at 10 uM incubated for 24 hrs by Western blot analysis relative to control; assay type: cell-based; outline: as §1
[9] = target: T1, Histone deacetylase 1/2/3 (Homo sapiens); assay: Inhibition of HDAC1/2/3 in human HuH7-luc/neo cells assessed as ratio of H3K9/14ac content to the content of unmodified histone H3 at 3 uM incubated for 24 hrs by Western blot analysis relative to control; assay type: cell-based; outline: as §1
[10] = target: T3, Protein deacetylase HDAC6 (Homo sapiens); assay: Inhibition of HDAC6 in human HuH7-luc/neo cells assessed as ratio of alphaTubK40ac content to the content of unmodified alpha-tubulin at 3 uM incubated for 24 hrs by Western blot analysis relative to control; assay type: cell-based; outline: as §1
[11] = target: T2, Histone deacetylase 8 (Homo sapiens); assay: Inhibition of HDAC8 in human HuH7-luc/neo cells assessed as ratio of SMC3K105/106ac content to the content of unmodified SMC3 at 3 uM incubated for 24 hrs by Western blot analysis relative to control; assay type: cell-based; outline: as §1
[12] = target: T1, Histone deacetylase 1/2/3 (Homo sapiens); assay: Inhibition of HDAC1/2/3 in human HuH7-luc/neo cells assessed as ratio of H3K9/14ac content to the content of unmodified histone H3 at 0.3 uM incubated for 24 hrs by Western blot analysis relative to control; assay type: cell-based; outline: as §1
[13] = target: T3, Protein deacetylase HDAC6 (Homo sapiens); assay: Inhibition of HDAC6 in human HuH7-luc/neo cells assessed as ratio of alphaTubK40ac content to the content of unmodified alpha-tubulin at 0.3 uM incubated for 24 hrs by Western blot analysis relative to control; assay type: cell-based; outline: as §1

SMILES	fold change (FC) [2]	fold change (FC) [3]	fold change (FC) [4]	fold change (FC) [5]	EC50 (Hepatitis C virus) [µM]	fold change (FC) [7]	fold change (FC) [8]	fold change (FC) [9]	fold change (FC) [10]	fold change (FC) [11]	fold change (FC) [12]	fold change (FC) [13]	CC50 at 72 h [1] [µM]	selectivity ratio [6]
O=C(/C=C/c1ccccc1OCCc1ccccc1)NO	2.39	1.84	0.64	2.03	0.32	1.98	3.78	4.34	0.8	3.17	–	–	83	260
COc1cccc(/C=C/C(=O)NO)c1	1.45	–	2.13	–	0.57	–	–	1.69	3.3	–	–	–	17	30
COc1ccccc1/C=C/C(=O)NO	1.16	–	0.75	–	1.1	–	–	1.56	1.45	–	–	–	30	27
O=C(/C=C/c1ccccc1OCCOc1ccccc1)NO	1.47	1.58	0.5	2.07	0.37	2.14	2.87	1.94	0.69	3.18	–	–	45	120
COc1ccc(/C=C/C(=O)NO)cc1	1.35	–	3.57	–	0.56	–	–	1.85	5.1	–	–	0.55	15	27
O=C(/C=C/c1ccccc1OCc1ccccc1)NO	0.95	1.51	2.46	1.19	0.25	1.61	3.14	1.48	1.99	2.16	–	–	31	120
O=C(/C=C/c1ccc(OCc2ccccc2)cc1)NO	4.23	–	4.92	–	0.042	–	0.67	4.83	8.86	0.93	–	1.63	9.9	240
O=C(/C=C/c1ccc(OCCc2ccccc2)cc1)NO	9	–	0.5	–	0.13	–	0.41	9.6	2.55	0.52	4.3	0.52	16	120

The next lines start with results.

fold change (FC) [2]	fold change (FC) [3]	fold change (FC) [4]	fold change (FC) [5]	EC50 (Hepatitis C virus) [µM]	fold change (FC) [7]	fold change (FC) [8]	fold change (FC) [9]	fold change (FC) [10]	fold change (FC) [11]	fold change (FC) [12]	fold change (FC) [13]	SMILES	CC50 at 72 h [1] [µM]	selectivity ratio [6]
1.69	–	2.22	–	0.054	–	0.73	2.58	2.58	0.83	1.53	2.09	O=C(/C=C/c1ccc(Oc2ccccc2)cc1)NO	20	370
7.5	–	3.33	–	0.11	–	1.44	20.2	7.72	0.89	–	–	O=C(/C=C/c1cccc(OCCOc2ccccc2)c1)NO	6	55
8.42	–	7.34	–	0.18	–	0.83	14.1	10.6	0.82	–	–	O=C(/C=C/c1cccc(OCc2ccccc2)c1)NO	6.6	37
1.75	–	2.58	–	0.4	–	1.02	1.9	3.79	0.54	1.27	1.54	O=C(/C=C/c1cccc(Oc2ccccc2)c1)NO	20	50
0.9	1.7	0.74	2.03	0.4	2.15	3.14	1.46	1.01	2.66	0.62	–	O=C(/C=C/c1ccccc1Oc1ccccc1)NO	66	165
8.55	–	3.53	–	0.3	–	0.58	11.2	4.34	0.7	–	–	O=C(/C=C/c1cccc(OCCc2ccccc2)c1)NO	12	41
11.2	–	3.73	–	0.063	–	1.13	15.4	6.35	0.84	4.04	0.86	O=C(/C=C/c1ccc(OCCOc2ccccc2)cc1)NO	5.7	91
